From PubChem BioAssay AID651942 (The Scripps Research Institute Molecular Screening Center, 2012)
Activity calls are given as the source filed them.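 The calls were made as follows: active = inhibitor of the AddAB recombination enzyme whose half-maximal inhibitory concentration is at or below 10 µM; inactive = half-maximal inhibitory concentration above 10 µM.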

Tested on: E. coli V3065 expressing H. pylori AddAB, T4 phage, OD growth
Experiment: dose-dependent OD loss of phage-infected AddAB+ E. coli – absorbance, E. coli V3065, powder samples, round 2, AddAB inhibitor project, late-stage follow-up (AID 651942)
Procedure, shortened: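 Replication – each compound tested in triplicate · Material – E. coli V3065 carrying H. pylori addAB+ · Medium – Cation Mueller Hinton broth · Probe or stimulus – mutant T4 phage, MOI 0.02 · Timing – 60 min preincubation, 18 h post-infection, 37 °C · Detection – optical density at 600 nm as bacterial growth measure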

## CCn1cc(C(=O)O)c(=O)c2cnc(N3CCN(C(=S)NCc4ccccc4)CC3)nc21
  IC50: 29.4 µM (inactive)

## CCn1cc(C(=O)O)c(=O)c2cnc(N3CCN(C(=S)Nc4ccc(Cl)cc4)CC3)nc21
  IC50: 6.5 µM

## CCn1cc(C(=O)O)c(=O)c2cnc(N3CCN(C(=S)NC(=O)c4cccc(C)c4)CC3)nc21
  IC50: 19 µM (inactive)

## CCn1cc(C(=O)O)c(=O)c2cnc(N3CCN(C(=S)Nc4ccccc4F)CC3)nc21
  IC50: 7.65 µM

## CCn1cc(C(=O)O)c(=O)c2cnc(N3CCN(C(=S)Nc4cccc(C(F)(F)F)c4)CC3)nc21
  IC50: 1.03 µM

## CCn1cc(C(=O)O)c(=O)c2cnc(N3CCN(C(=S)Nc4ccccc4OC)CC3)nc21
  IC50: 30.6 µM (inactive)
